Sampled rows, rich in hits. Any-hit rate of the full collection: about 2.6%.
T cell HTS: modulators of CD8 T cell-vesicle binding, primary screen, mouse 2C CD8+ T cells, flow cytometry | response (vesicle binding), % at 7 µM | AID 2052, 2009 | 2C CD8+ T cell-vesicle binding; hits give low values | 0.068% of 330,000 active;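 active = response, share of CD8 T cells binding vesicles, and their 90th percentile fluorescence all below set limits, cut at about 80% in these data, passing the limit was not always enough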;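 also: values below 100% mean blocked vesicle binding to the CD8+ T cells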
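Material: murine 2C transgenic CD8+ T lymphocytes / Also added: QL9-peptide-loaded Drosophila micro-vesicles bearing Ld, ICAM-1 and B7-1 / Schedule: binding step 1.5 h, 37 °C, antibody labelling 20 min, ice / Signal: flow cytometry, PE anti-B7-1 (FL2) versus Alexa647 anti-CD8 (FL8), PFA-fixed / Evaluation: percent CD8+ FL2 mean versus row control / Benchmarks: naked versus QL9-loaded vesicles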
GRK2 aptamer HTS: compounds blocking aptamer binding on GRK2 – biochemical, human GRK2, bead flow cytometry, HTS, primary screen; inhibition of aptamer binding, % at 10 µM; 0.59% of 330,000 active; FAM-aptamer displacement from GRK2; AID 488847, 2010;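 active = inhibition of aptamer binding above 40%, roughly 3 SD of noise, on plates passing a quality check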;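 also: median bead fluorescence of bound FAM aptamer so fluorescent compounds give negative values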
Rce1 inhib: yeast Rce1p protease inhibitors, primary screen, biochemical, fluorescence, cell-free homogeneous. yeast membranes, quenched prenylated peptide cleavage fluorescence. AID 2563, 2010. CAAX prenyl protease 2 (Saccharomyces cerevisiae (strain ATCC 204508 / S288c)), Q03530. 0.27% of 290,000 active. calls only;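 active = fall in fluorescence gain of 50% or more versus controls, with final raw signal at or below 3038400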
Myeloid diff 2: induction of myeloid progenitor differentiation, primary screen, cell-based, flow cytometry, MLPCN library; 1% of 360,000 active; calls only at 10 µM; AID 624256, 2012; ER-HoxA9 myeloid progenitors, lysozyme-GFP differentiation;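 active = normalized GFP-positive differentiation at or above the plate's own cutoff, the solvent-only control mean plus 3 SD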;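 also: cells exposed to compound for four days before flow analysis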
Rin1 Abl inh: inhibitors of Rin1-Abl protein binding, primary screen, biochemical, TR-FRET | Tyrosine-protein kinase ABL1 (Homo sapiens) + Ras and Rab interactor 1 (Homo sapiens), … | inhibition, % at 7.35 µM | 0.4% of 360,000 active | AID 588664, 2011; in the data active = inhibition above about 5%, passing the limit was not always enough
SKN-1 block: suppressors of acrylamide-induced Pgst-4::GFP reporter in worms, primary screen, SKN-1 inhibitor project, whole organism, uHTS, GFP/RFP fluorescence ratio, strain VP596; C. elegans VP596 Pgst-4::GFP/RFP ratio, 24 h; AID 624304, 2012; inhibition, % at 21.8 µM; 0.49% of 360,000 active;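 active = interference check ratio from 0.5 to 1.5 plus GFP to RFP signal ratio inhibition reaching or exceeding a fixed threshold, cut at about 30% in these data, passing the limit was not always enough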
Numbers stand for hits.

What do the screens show for `N#CCCN(C(=O)COC(=O)COc1ccccc1Cc1ccccc1)c1ccccc1`?
T cell HTS: inactive; GRK2 aptamer HTS: inactive; Myeloid diff 2: inactive; Rin1 Abl inh: inactive; SKN-1 block: inactive

What do the screens show for `COc1ccc(NC(=O)CSc2ccc3c4c(cccc24)C(=O)c2ccccc2-3)cc1`?
T cell HTS: inactive; GRK2 aptamer HTS: inactive; Rce1 inhib: inactive; Myeloid diff 2: active; Rin1 Abl inh: inactive; SKN-1 block: inactive

How did O=C(NC(c1ccc(Cl)cc1)c1cnccn1)C1CCN(Cc2cccc(C(F)(F)F)c2)CC1 (centres undefined) do in these assays?
Myeloid diff 2: inactive; Rin1 Abl inh: inactive; SKN-1 block: inactive

Results for Cc1ccc(S(=O)(=O)/N=C(/Nc2ccc([N+](=O)[O-])cc2[N+](=O)[O-])c2ccccc2)cc1 ?
T cell HTS: inactive; GRK2 aptamer HTS: inactive; Myeloid diff 2: inactive; Rin1 Abl inh: inactive; SKN-1 block: inactive

Results for N#Cc1ccc(C(C(=O)NC2CCCCC2)n2c(=O)c(-c3cc4ccccc4[nH]3)nc3ccccc32)cc1 (centres undefined) ?
Myeloid diff 2: active; SKN-1 block: inactive

Results for Brc1ccccc1-n1nnc(-c2cccnc2)n1 ?
Rce1 inhib: inactive; Myeloid diff 2: inactive; Rin1 Abl inh: inactive; SKN-1 block: inactive

How did CCn1c2ccccc2c2cc(/C=N/NC(=O)c3cc(O)cc(O)c3)ccc21 do in these assays?
T cell HTS: inactive; GRK2 aptamer HTS: inactive; Rce1 inhib: active; Myeloid diff 2: inactive; Rin1 Abl inh: inactive; SKN-1 block: inactive

What do the screens show for `CCOC(=O)c1c(C)[nH]c(C(=O)COC(=O)/C=C/c2ccc3c(c2)OCO3)c1C`?
T cell HTS: inactive; GRK2 aptamer HTS: inactive; Rce1 inhib: inactive; Myeloid diff 2: inactive; Rin1 Abl inh: inactive; SKN-1 block: inactive

What do the screens show for `[O-]C1=N/[N+](=C/c2ccccc2Cl)CC1`?
T cell HTS: inactive; GRK2 aptamer HTS: inactive; Rce1 inhib: inactive; Myeloid diff 2: inactive; Rin1 Abl inh: inactive; SKN-1 block: 35

Results for COc1ccc(-c2cnc3c(NC(C)=O)cc(-c4cccc(C(=O)N(C)C)c4)cn23)cc1OC ?
Myeloid diff 2: inactive; Rin1 Abl inh: inactive; SKN-1 block: inactive

How did CCOC(=O)c1ccc(NC(=O)C(=O)NCc2ccncc2)cc1 do in these assays?
T cell HTS: inactive; GRK2 aptamer HTS: inactive; Rce1 inhib: inactive; Myeloid diff 2: inactive; Rin1 Abl inh: inactive; SKN-1 block: inactive

What do the screens show for `CCN(C(=O)COC(=O)C12CC3CC(CC(O)(C3)C1)C2)c1c(N)n(Cc2ccccc2)c(=O)[nH]c1=O`?
Myeloid diff 2: inactive; Rin1 Abl inh: inactive; SKN-1 block: inactive

How did O=[N+]([O-])c1cccc(-c2nc(-c3ccccc3)no2)c1 do in these assays?
T cell HTS: inactive; GRK2 aptamer HTS: inactive; Rce1 inhib: inactive; Myeloid diff 2: inactive; Rin1 Abl inh: inactive; SKN-1 block: inactive

What do the screens show for `C/C(=N\NC(=O)c1cc([N+](=O)[O-])cc([N+](=O)[O-])c1)c1ccco1`?
T cell HTS: inactive; GRK2 aptamer HTS: inactive; Myeloid diff 2: inactive; Rin1 Abl inh: inactive; SKN-1 block: inactive

How did O=C(Nc1ccc2oc(-c3cccnc3)nc2c1)c1ccc(Br)o1 do in these assays?
T cell HTS: inactive; GRK2 aptamer HTS: inactive; Rce1 inhib: inactive; Myeloid diff 2: inactive; Rin1 Abl inh: inactive; SKN-1 block: 35

Results for O=C1N(c2ccccc2)c2ccccc2[C@]12C[C@H](O)CO2 ?
Myeloid diff 2: inactive; SKN-1 block: inactive

What do the screens show for `Clc1ccc(/C=N/NC2=Nc3cccc4cccc2c34)cc1`?
T cell HTS: inactive; GRK2 aptamer HTS: inactive; Rce1 inhib: inactive; Myeloid diff 2: active; Rin1 Abl inh: inactive; SKN-1 block: inactive

What do the screens show for `Fc1ccc(-c2nc(-c3cnccn3)no2)c(Cl)c1`?
T cell HTS: inactive; GRK2 aptamer HTS: inactive; Myeloid diff 2: inactive; Rin1 Abl inh: inactive; SKN-1 block: 38

What do the screens show for `Cc1nc(C(F)(F)F)ccc1C(=O)N1CCC1(C)C(=O)NS(=O)(=O)c1ccc2c(c1)CCO2` (centres undefined)?
Myeloid diff 2: inactive; Rin1 Abl inh: inactive; SKN-1 block: inactive

How did C[C@@]12CCC=C[C@H]1[C@H](c1ccc(/C=C/c3ccccc3)cc1F)N(Cc1ccccc1)C2=O do in these assays?
T cell HTS: inactive; GRK2 aptamer HTS: inactive; Rce1 inhib: active; Myeloid diff 2: inactive; Rin1 Abl inh: inactive; SKN-1 block: inactive

Results for Cc1onc(-c2ccccc2)c1C(=O)NC(=S)NNC(=O)c1ccccc1O ?
T cell HTS: inactive; GRK2 aptamer HTS: inactive; Rce1 inhib: inactive; Myeloid diff 2: active; Rin1 Abl inh: inactive; SKN-1 block: inactive

Results for CCCCN1C(=O)Cc2c1nc(N)c1c(N)nc(N(CCC)CCC)c(C#N)c21 ?
T cell HTS: inactive; GRK2 aptamer HTS: inactive; Myeloid diff 2: active; Rin1 Abl inh: inactive; SKN-1 block: inactive

How did Fc1cccc(F)c1-c1nc(-c2ccncc2)no1 do in these assays?
T cell HTS: inactive; GRK2 aptamer HTS: inactive; Rce1 inhib: inactive; Myeloid diff 2: inactive; Rin1 Abl inh: inactive; SKN-1 block: inactive

What do the screens show for `Clc1ccc(-c2nc(-c3cnccn3)no2)cc1`?
T cell HTS: inactive; GRK2 aptamer HTS: inactive; Rce1 inhib: inactive; Myeloid diff 2: inactive; Rin1 Abl inh: inactive; SKN-1 block: 46

How did COc1ccc(C2=NS(=O)(=O)N(C)C(C(=O)N3CCc4ccccc4C3)=C2)cc1OC do in these assays?
T cell HTS: inactive; GRK2 aptamer HTS: inactive; Rce1 inhib: inactive; Myeloid diff 2: active; Rin1 Abl inh: inactive; SKN-1 block: inactive

How did CC(C)C1C(=O)N(Cc2cn(CCC3OCCO3)nn2)CCS(=O)(=O)N1Cc1ccc(-c2ccc(Cl)cc2)cc1 (centres undefined) do in these assays?
Myeloid diff 2: inconclusive; Rin1 Abl inh: inactive; SKN-1 block: inactive

How did C/C(Cl)=C/Cn1c(N2CCCC2)nc2c1c(=O)n(C)c(=O)n2C do in these assays?
T cell HTS: inactive; GRK2 aptamer HTS: inactive; Myeloid diff 2: active; Rin1 Abl inh: inactive; SKN-1 block: inactive

What do the screens show for `CC1(C)N=C(N)NC(Nc2cccc(Br)c2)=N1`?
T cell HTS: inactive; GRK2 aptamer HTS: inactive; Rce1 inhib: inactive; Myeloid diff 2: inactive; Rin1 Abl inh: inactive; SKN-1 block: inactive

How did Clc1ccsc1-c1ccc2ccccc2n1 do in these assays?
T cell HTS: inactive; GRK2 aptamer HTS: inactive; Rce1 inhib: inactive; Myeloid diff 2: inactive; Rin1 Abl inh: inactive; SKN-1 block: 90

How did CC1CCCCN1C(=O)c1ccc(S(=O)(=O)N2CCCCC2C)cc1 (centres undefined) do in these assays?
T cell HTS: inactive; GRK2 aptamer HTS: inactive; Rce1 inhib: inactive; Myeloid diff 2: inactive; Rin1 Abl inh: inactive; SKN-1 block: inactive
